Most compounds without a hit are left out; they make up all but 9.4% or so of the library.
Lmaj promast: Leishmania major promastigote growth inhibition, primary screen; 200,000 compounds, 9% hits; inhibition, % at 10 µM; Leishmania major promastigotes, resazurin fluorescence viability; in the data active = inhibition above about 50%;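 also: promastigotes grown with compound for 44 hours at 28 °C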
T cruzi repl: inhibitors of intracellular T. cruzi growth, primary screen, luminescence, NIH3T3 host cells | inhibition, % (no concentration beside the values) | T. cruzi beta-gal in NIH3T3, 90 h | 300,000 compounds, 1.4% hits;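 active = mean inhibition across valid replicates above about 55%, limit read from the data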;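 also: signal also drops with host cell toxicity which is not excluded here; 0% = plate median of DMSO wells and 100% = zero luminescence signal; higher percent means less beta-gal luminescence so fewer parasites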
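assay system = mouse NIH/3T3 fibroblasts infected with β-gal-expressing T. cruzi Tulahuen C4 | input = 5,000 NIH/3T3 host cells per well | buffer or medium = DMEM plus 2% FBS | timing = 3 h host attachment, then at least 90 h co-culture | measured by = GalScreen luminescence, 60 min | evaluation = luminescence reflecting intracellular parasite burden, expressed as percent inhibition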
Beta apoptosis: inhibitors of cytokine-induced beta cell apoptosis, primary screen, luminescence; INS-1E cytokine-induced death, ATP luminescence, 48 h; percent of positive-control rescue, neutral wells zero; protection from apoptosis, % (concentration not given with the values); 300,000 compounds, 0.8% hits; AID 435005, 2010;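 active = Every replicate reaches about 75%, or at least half do and their mean reaches it too, limit read from the data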;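 also: 0% = cytokine-treated negative control wells and 100% = positive control rescue; higher means more ATP so stronger rescue from cytokine killing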
SKKanGAS inh: S. pyogenes SKKanGAS growth inhibitors in kanamycin, primary screen, streptokinase expression inhibitor project, SKKanGAS strain, BacTiter-Glo luminescence. 300,000 compounds, 1.3% hits. 6 h. AID 1662, 2009. inhibition, % at 7.5 µM;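 active = mean replicate score, as percent of positive control median, at least 50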;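 also: strain carries kanamycin resistance gene driven by streptokinase promoter and grows in 40 µg/ml kanamycin; loss of luminescence reflects streptokinase promoter inhibition or plain growth inhibition; 0% = median of DMSO wells and 100% = positive control at its reference dose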
CSC inhib: cancer stem cell viability inhibitors, primary screen, luminescence; cancer stem cell-like cells viability; inhibition, % at 7.5 µM; 300,000 compounds, 1.1% hits; AID 2717, 2010; in the data active = inhibition above about 75%; tested in HMLE shEcad cells
Mdm2 MdmX PPI: inhibitors of human Mdm2-MdmX association, primary screen, cell-based, luminescence, split luciferase, SaOS-2, uHTS; 330,000 compounds, 3% hits; SaOS-2 split-luciferase Mdm2/MdmX complementation; Protein Mdm4 (Homo sapiens) + E3 ubiquitin-protein ligase Mdm2 (Homo sapiens), …; inhibition, % at 8 µM; AID 485346, 2010;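 active = inhibition of at least 50% at 8 µM in the primary screen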
* marks the source's active call; other numbers are inactive results; / = no result given.

SMILES	Lmaj promast	T cruzi repl	Beta apoptosis	SKKanGAS inh	CSC inhib	Mdm2 MdmX PPI
COC(=O)C1=CN(c2ccc(OC)cc2)C=C(C(=O)OC)C1c1ccc(C)c([N+](=O)[O-])c1	99*	42	0	6	24	27
O=C(Nc1nnc(SCc2ccccc2Cl)s1)C1COc2ccccc2O1 (stereo not given)	-4	16	1	69*	19	29
Cc1ccc(C)c(N(C(=O)CCC(=O)Nc2cc(C)on2)C(C(=O)NC2CCCC2)c2ccco2)c1 (stereo not given)	90*	2	1	1	-18	34
O=[N+]([O-])c1cc(C(F)(F)F)ccc1N1CCC(O)CC1	2	-8	-5	-1	-9	6
CC(C)CCNC(=O)c1csc2c1CCCCC2	13	-11	-3	/	-13	2
COc1ccc(S(=O)(=O)n2cccc2)cc1OC	/	1	-3	-3	6	36
COc1ccc(CNS(=O)(=O)c2ccc3c(c2)NC(=O)C(C)S3)cc1 (stereo not given)	/	0	-3	-13	-4	1
CCCS(=O)(=O)N1CCN(Cc2c[nH]c3ccccc23)CC1	5	-2	3	6	-14	4
Cc1ccc(C23CC4CC(CC(NC(=O)N5CCN(C)CC5)(C4)C2)C3)cc1	85*	/	0	4	3	27
Cc1cc(C(=O)Nc2ccc(Br)cc2)cs1	/	6	5	4	2	-186
COc1cccc(S(=O)(=O)NCc2ccc(C(=O)Nc3cccc(Cl)c3)cc2)c1	-1	/	10	10	99*	35
O=C(Cc1ccccc1Cl)NCCCn1ccnc1	62*	12	1	-6	-14	-10
Cc1cc(=O)[nH]c(N/N=C/c2ccc(-c3ccc(F)cc3)o2)n1	/	-14	55	-2	75*	-4
COc1ccc2nc(N3CCCCC3)c(/C=C3\SC(=S)NC3=O)cc2c1	/	-5	18	86*	121*	7
CC(=O)NC(=S)Nc1sc2c(c1C#N)CCCCC2	8	-7	/	11	/	/
CSc1ncccc1C(=O)OCC(=O)Nc1nc(C)c(Cl)cc1Cl	/	/	-4	/	-15	25
COc1ccc(OC)c(CNc2ccc3c(c2)CCC3)c1	/	70*	-9	1	-10	-2
COc1ccc(S(=O)(=O)N2CCCCCC2)cc1N(C)S(=O)(=O)c1ccc(C)cc1	51*	22	0	3	-2	11
O=C(Cn1c(=O)oc2cc(S(=O)(=O)N3CCCC3)ccc21)Nc1ccc(C(F)(F)F)cc1	52*	-9	0	-14	-6	2
CCOc1ccc(N(C)Cc2cc(=O)oc3ccc(OCC)cc23)cc1	/	16	-1	9	-1	11
O=[N+]([O-])c1ccc(/C=N/NC(=S)Nc2ccccc2)o1	50*	41	0	4	-10	-41
CC1CCCCC1NC(=O)/C(C#N)=C/c1ccc2c(c1)OCCO2 (stereo not given)	59*	10	1	2	15	-23
COc1ccc(NC(=O)c2c(OC)cccc2OC)c(OC)c1	4	59*	15	4	-3	17
O=C(O)CCC(=O)Nc1ccccc1C(=O)NCCc1ccccc1	56*	-9	-1	-17	-13	-25
CC(C)=CCc1c(O)ccc2c1OC(c1ccc(O)c(O)c1)CC2=O (stereo not given)	10	-22	0	4	45	7
SMILES	Lmaj promast	T cruzi repl	Beta apoptosis	SKKanGAS inh	CSC inhib	Mdm2 MdmX PPI
CCOc1cc(/C=C/c2cc(C(=O)O)c3ccccc3n2)ccc1OC	-5	-14	-1	8	-6	22
O=C(N/N=C\c1ccc([N+](=O)[O-])o1)c1cncc(Br)c1	/	58*	/	5	3	6
C=CCc1ccccc1OCC(O)CN1CCN(c2ccc(OC)cc2)CC1 (stereo not given)	70*	21	-2	-6	8	-1
COc1ccc(S(=O)(=O)N2CCN(Cc3cccc(Cl)c3)CC2)cc1	1	9	-2	-1	-3	-13
COc1ccccc1-n1ccn(CC(=O)Nc2ccc(C)cc2Cl)c(=O)c1=O	/	12	3	-8	-14	1
CCOC(=O)c1nn(-c2ccc(Cl)cc2)c(C)cc1=O	/	-6	-2	-4	-10	22
CC(C)(C)c1csc(N/N=C/c2ccc(O)cc2)n1	/	2	/	13	36	-66
Cc1c(CCC(=O)O)c(=O)oc2c(C)c3occ(-c4ccc(Cl)cc4)c3cc12	/	5	11	58*	-2	-11
Cc1ccc(N2C(=O)CC(NNc3nc4ccccc4s3)C2=O)cc1C (stereo not given)	56*	-15	-8	24	-7	32
Cc1noc(C)c1S(=O)(=O)N1CCCC(C(=O)NCCc2ccc(Cl)cc2)C1 (stereo not given)	100*	35	-7	1	/	-13
Cc1ccc(N/N=C(\C#N)C(N)=S)c(C)c1	19	11	-4	60*	42	/
COc1ccc(CCNC(=O)CSc2nncs2)cc1	59*	-17	-1	1	5	-6
CCCCOC(=O)c1[nH]c2c(c1C)C(=O)CC(c1cc(OC)c(OC)c(OC)c1)C2 (stereo not given)	3	31	75*	6	25	26
COc1ccc(NCc2ccc([N+](=O)[O-])s2)c(OC)c1	98*	/	-5	/	-6	/
Cc1cc(C)n(-c2nc3sc4c(c3c(=O)[nH]2)CCCC4)n1	99*	-8	50	93*	/	/
Cc1c(C(=O)Nc2ccc3c4c(cccc24)CC3)cccc1[N+](=O)[O-]	-2	7	2	-1	38	32
Cc1onc(-c2ccccc2)c1C(=O)OCc1nnc(-c2ccccc2)o1	/	12	1	-6	-8	19
O=C(COC(=O)CC1CC2CCC1C2)NCc1ccc(F)cc1 (stereo not given)	/	/	-1	/	/	17
CCN(CC#CCC(O)(c1ccccc1)c1ccccc1)C(C)C	87*	14	/	0	2	12
